Active and inactive are the calls of the source.
Key:
Mus musculus [1] = assay: Anticonvulsant activity in ip dosed CF1 albino mouse assessed as protection against maximal electroshock-induced seizure after 0.25 hrs; type: functional
Method in brief: (§1)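 Male CF-1 mice dosed ip as suspension in 0.5% methylcellulose. Corneal electrodes deliver 60 Hz alternating current, 50 mA for […], after a drop of 0.5% tetracaine HCl in 0.9% NaCl per eye. Protection means abolition of hindlimb tonic extension; scored as protected/tested, or ED50 with 95% confidence interval.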

Rattus norvegicus [2] = assay: Anticonvulsant activity in ip dosed Sprague-Dawley rat assessed as protection against maximal electroshock-induced seizure after 1 hr; type: functional
Mus musculus [3] = assay: Anticonvulsant activity in ip dosed CF1 albino mouse assessed as protection against subcutaneous pentetrazole-induced seizure after 0.25 hrs; type: functional
Method in brief: (§2)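 Male CF-1 mice, ip in 0.5% methylcellulose; pentetrazole at CD97 (85 mg/kg) injected subcutaneously in a loose fold of neck skin. Observed 30 min; absence of even a threshold seizure (single clonic spasm lasting at least 5 s) counted as protection. Scored protected/tested, or ED50.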

Rattus norvegicus [4] = assay: Anticonvulsant activity in ip dosed Sprague-Dawley rat assessed as protection against subcutaneous pentetrazole-induced seizure after 0.5 hrs; type: functional
Mus musculus [5] = assay: Neurotoxicity in ip dosed CF1 albino mouse after 0.5 hrs by rotarod test; type: toxicity, organism-based; conditions: in vivo
Method in brief: (§3)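 Rotarod neurotoxicity in male albino CF-1 mice dosed ip with compound suspended in 0.5% methylcellulose. Animal placed on a 1 inch diameter knurled plastic rod rotating at 6 rpm. Neurotoxicity scored when the animal falls off three times within 1 min. Readout is number of animals toxic/number tested at the stated time after dosing. TD50 with 95% confidence interval from the quantitative study.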

Rattus norvegicus [6] = assay: Neurotoxicity in ip dosed Sprague-Dawley rat after 0.5 hrs by rotarod test; type: toxicity, organism-based; conditions: in vivo
Mus musculus [7] = assay: Protective index, ratio of TD50 for ip dosed CF1 albino mouse to ED50 for ip dosed CF1 albino mouse assessed as protection against maximal electroshock-induced seizure after 0.25 hrs; type: functional
Rattus norvegicus [8] = assay: Protective index, ratio of TD50 for ip dosed Sprague-Dawley rat to ED50 for ip dosed Sprague-Dawley rat assessed as protection against maximal electroshock-induced seizure after 1 hr; type: functional
Method in brief: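 PI = TD50/ED50. Male CF-1 mice or male Sprague–Dawley rats given compound ip as 0.5% methylcellulose suspension. MES: 60 Hz corneal current, 50 mA mice or 150 mA rats, for […] after tetracaine eye drops; protection is abolition of hindlimb tonic extension.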

Mus musculus [9] = assay: Analgesic activity in mouse assessed as inhibition of formalin-induced paw licking behavior at 16 mg/kg, ip after 0.25 hrs; type: functional, organism-based
Method in brief: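 Male albino mice, ip in 0.5% methylcellulose; 0.5% formalin injected sub-dermally into right hindpaw plantar surface 0.25 h after dosing. Paw licking observed for the first 2 min of each 5-min epoch up to 40 min after dosing; cumulative licking duration compared with vehicle-pretreated group, acute and inflammatory phases.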

Mus musculus [10] = assay: Anticonvulsant activity in CF1 albino mouse assessed as protection against maximal electroshock-induced seizure at 3 mg/kg, ip after 0.5 hrs; type: functional, organism-based; method in brief: as §1
Mus musculus [11] = assay: Anticonvulsant activity in CF1 albino mouse assessed as protection against maximal electroshock-induced seizure at 10 mg/kg, ip after 0.5 hrs; type: functional, organism-based; method in brief: as §1
Mus musculus [12] = assay: Anticonvulsant activity in CF1 albino mouse assessed as protection against maximal electroshock-induced seizure at 30 mg/kg, ip after 4 hrs; type: functional, organism-based; method in brief: as §1
Mus musculus [13] = assay: Anticonvulsant activity in CF1 albino mouse assessed as protection against maximal electroshock-induced seizure at 100 mg/kg, ip after 0.5 hrs; type: functional, organism-based; method in brief: as §1
Mus musculus [14] = assay: Anticonvulsant activity in CF1 albino mouse assessed as protection against maximal electroshock-induced seizure at 100 mg/kg, ip after 4 hrs; type: functional, organism-based; method in brief: as §1
Mus musculus [15] = assay: Anticonvulsant activity in CF1 albino mouse assessed as protection against subcutaneous pentetrazole-induced seizure at 30 mg/kg, ip after 0.5 hrs; type: functional, organism-based; method in brief: as §2
Mus musculus [16] = assay: Anticonvulsant activity in CF1 albino mouse assessed as protection against subcutaneous pentetrazole-induced seizure at 30 mg/kg, ip after 4 hrs; type: functional, organism-based; method in brief: as §2
Mus musculus [17] = assay: Anticonvulsant activity in CF1 albino mouse assessed as protection against subcutaneous pentetrazole-induced seizure at 100 mg/kg, ip after 0.5 hrs; type: functional, organism-based; method in brief: as §2
Mus musculus [18] = assay: Anticonvulsant activity in CF1 albino mouse assessed as protection against subcutaneous pentetrazole-induced seizure at 300 mg/kg, ip after 0.5 hrs; type: functional, organism-based; method in brief: as §2
Mus musculus [19] = assay: Neurotoxicity in CF1 albino mouse at 300 mg/kg, ip after 4 hrs by rotarod test; type: toxicity, organism-based; conditions: in vivo; method in brief: as §3
Mus musculus [20] = assay: Neurotoxicity in CF1 albino mouse assessed as unable to grasp rotarod, death, diarrhea, loss of righting reflux and clonic seizure at 100 mg/kg, ip after 0.5 hrs by rotarod test; type: toxicity, organism-based; conditions: in vivo
Method in brief: (§4)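 Male albino CF-1 mice dosed ip with compound suspended in 0.5% methylcellulose, then placed on a 1-inch knurled plastic rod turning at 6 rpm. A fall three times within 1 min counted as neurotoxicity. Observations were made at 0.5 h and 4 h after dosing. Result given as animals showing toxicity per animals tested, with the kind of toxicity recorded.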

Mus musculus [21] = assay: Neurotoxicity in CF1 albino mouse assessed as unable to grasp rotarod and death at 300 mg/kg, ip after 0.5 hrs by rotarod test; type: toxicity, organism-based; conditions: in vivo; method in brief: as §4
Rattus norvegicus [22] = assay: Anticonvulsant activity in Sprague-Dawley rat assessed as protection against maximal electroshock-induced seizure at 30 mg/kg, ip after 1 hr; type: functional, organism-based
Rattus norvegicus [23] = assay: Neurotoxicity in Sprague-Dawley rat at 30 mg/kg, ip after 0.25 hrs by rotarod test; type: toxicity, organism-based; conditions: in vivo
Method in brief: (§5)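 Male Sprague–Dawley rats given compound ip as a suspension in 0.5% methylcellulose, groups of four. Rotarod: 1 inch knurled rod at 6 rpm; three falls within 1 min counts as neurotoxic. Scored as number toxic/number tested at pretreatment times between 0.25 and 4 h, or at the stated time.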

Rattus norvegicus [24] = assay: Neurotoxicity in Sprague-Dawley rat at 30 mg/kg, ip after 1 hr by rotarod test; type: toxicity, organism-based; conditions: in vivo; method in brief: as §5
Rattus norvegicus [25] = assay: Neurotoxicity in Sprague-Dawley rat at 30 mg/kg, ip after 2 hrs by rotarod test; type: toxicity, organism-based; conditions: in vivo; method in brief: as §5
Rattus norvegicus [26] = assay: Neurotoxicity in Sprague-Dawley rat at 30 mg/kg, ip after 4 hrs by rotarod test; type: toxicity, organism-based; conditions: in vivo; method in brief: as §5
Rattus norvegicus [27] = assay: Anticonvulsant activity in Sprague-Dawley rat assessed as protection against maximal electroshock-induced seizure at 30 mg/kg, po; type: functional
Mus musculus [28] = assay: Anticonvulsant activity in CF1 albino mouse assessed as protection against 6 Hz-psychomotor-induced seizure at 30 mg/kg, ip after 0.25 to 4 hrs; type: functional, organism-based
Method in brief: (§6)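 Male CF-1 mice, ip suspension in 0.5% methylcellulose. Corneal stimulation 0.2 ms monopolar rectangular pulses at 6 Hz, 32 mA for 3 s via constant-current device; mice without minimal clonic phase seizure counted protected. Groups of four; read at 0.25, 0.5, 1, 2, 4 h; result as protected/tested.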

Mus musculus [29] = assay: Anticonvulsant activity in CF1 albino mouse assessed as protection against 6 Hz-psychomotor-induced seizure at 60 mg/kg, ip after 4 hrs; type: functional, organism-based; method in brief: as §6
Mus musculus [30] = assay: Neurotoxicity in CF1 albino mouse at 60 mg/kg, ip after 1 to 4 hrs by rotarod test; type: toxicity, organism-based; conditions: in vivo; method in brief: as §3
Mus musculus [31] = assay: Neurotoxicity in ip dosed CF1 albino mouse after 0.25 hrs by rotarod test; type: toxicity, organism-based; conditions: in vivo
Method in brief: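 Rotarod neurotoxicity in male albino CF-1 mice dosed ip with compound suspended in 0.5% methylcellulose. Animal placed on a 1 inch diameter knurled plastic rod rotating at 6 rpm. Neurotoxicity scored when the animal falls off three times within 1 min. Readout is number of animals toxic/number tested at the stated time after dosing.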

`CC1CCCN(CCCCCCCOc2ccc(Cl)cc2)C1.O=C(O)C(=O)O` (stereo unspecified) showed an ED50 (Mus musculus [1]) of 16.1 mg/kg, an ED50 (Rattus norvegicus [2]) of 13.2 mg/kg and an ED50 (Mus musculus [3]) of over 47 mg/kg. For the same compound, the ED50 (Rattus norvegicus [4]) was over 50 mg/kg, the ED50 (Mus musculus [5]) was 5.35 mg/kg and the ED50 (Rattus norvegicus [6]) was 50.35 mg/kg. For the same compound, the “Ratio TD50/ED50” value (Mus musculus [7]) was 3, the “Ratio TD50/ED50” value (Rattus norvegicus [8]) was 3.8 and the Activity (Mus musculus [9]) was “inactive”. The Activity (Mus musculus [10]) was “inactive”, the Activity (Mus musculus [11]) was “inactive” and the Activity (Mus musculus [12]) was “Active”. The Activity (Mus musculus [13]) was “Active”, the Activity (Mus musculus [14]) was “Active” and the Activity (Mus musculus [15]) was “inactive”. For the same compound, the Activity (Mus musculus [16]) was “inactive”, the Activity (Mus musculus [17]) was “inactive” and the Activity (Mus musculus [18]) was “inactive”. The Activity (Mus musculus [19]) was “Non-toxic”, the Activity (Mus musculus [20]) was “Toxic” and the Activity (Mus musculus [21]) was “Toxic”. For the same compound, the Activity (Rattus norvegicus [22]) was “Active”, the Activity (Rattus norvegicus [23]) was “Non-toxic” and the Activity (Rattus norvegicus [24]) was “Non-toxic”. For the same compound, the Activity (Rattus norvegicus [25]) was “Non-toxic”, the Activity (Rattus norvegicus [26]) was “Non-toxic” and the Activity (Rattus norvegicus [27]) was 25%. For the same compound, the Activity (Mus musculus [28]) was “inactive”, the Activity (Mus musculus [29]) was “inactive” and the Activity (Mus musculus [30]) was “Non-toxic”. The “TD50 (median neurotoxic dose)” value (Mus musculus [31]) was 48.28 mg/kg.
